Assay [1] in a line: S. cerevisiae growth inhibition in permissive medium (OD615), pilot counter-assay for S. cerevisiae lifespan shortening project, permissive growth control (AID 705;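 active = growth inhibition above 25% in both replicates, a cutoff set 3 SD above the mean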). The note with it: OD615, 24 h, at 10 µM, active compounds read high. In outline: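 Material: engineered DeaD yeast; Compound: one dose 10 µM, DMSO 0.25% final; Detection: absorbance (optical density) at 615 nm; Buffer or medium: permissive raffinose/galactose medium; Timing: 24 h exposure, 30 °C.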

The nature of assay [2]: S. cerevisiae growth inhibition in restrictive medium, OD615, pilot screen, restrictive growth control, yeast lifespan reduction project (AID 706;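 active = growth inhibition above a set limit, 3 SD over mean compound inhibition, in both replicates, cut at about 43% in these data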;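 note: modified DeaD lifespan yeast strain shifted to restrictive glucose medium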). The note with it: OD615, 48 h, at 10 µM, active compounds read high. In outline:
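Buffer or medium: restrictive glucose medium (CSMM-D); test system: modified S. cerevisiae; doses: single dose of 10 µM compound final, 0.25% DMSO; schedule: 48 h compound exposure at 30 °C; detection: absorbance (optical density) measured at 615 nm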

Assay [3] in a line: doxorubicin toxicity protection in MRP-1 cells – H69AR cells, CellTiter-Glo, duplicate, MRP-1 activator project, pilot screen (AID 807;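 active = viability increase at or above a cutoff of the median across tested compounds plus 3 SD, cut at about 8.5% in these data, passing the limit was not always enough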;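 note: compound pretreatment 18-22 h then 72 h combined with doxorubicin; 0% = doxorubicin alone and 100% = vehicle without doxorubicin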). The note with it: H69AR viability with doxorubicin, CellTiter-Glo luminescence; at 10 µM; active compounds read high. In general terms: Cellular ATP, detected with luciferase, serves as a proxy for viable cell number.
A short description of assay [4]: viability of HCT116 without oncogenic beta-catenin – human colon tumor cells, pilot screen (AID 823).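 Note: 0% = wells killed by 20 µM Hyamine and 100% = untreated DMSO cell wells.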 The note with it: HCT116 beta-catenin knockout viability, CellTiter-Glo, 60 h; at 10 µM; active compounds read low.
A short description of assay [5]: viability of PTEN-null HCT116 cells – cell-based, HCT116 clonal line, CellTiter-Glo, pilot screen (AID 824;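 active = viability at or below 27.92% in each of two runs, the all-compound median minus 4 SD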;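 note: 0% = 20 µM Hyamine control and 100% = vehicle cell control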). Conditions: HCT116 PTEN-deleted viability, 60 h, at 10 µM, active compounds read low.
A short description of assay [6]: RAM pathway blockade in budding yeast – dse1pr::URA3 reporter, 5-FOA selection, pilot screen (AID 869;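 active = inhibition over a set limit, the all-compound mean plus 3 SD, in both replicate runs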;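 note: 0% = DMSO wells with no growth and 100% = 10 µM 1-NA-PP1 with full growth; RAM network block rescues cells from 5-FOA so hits raise OD615 growth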). The note with it: S. cerevisiae dse1pr::URA3 5-FOA growth, OD615, 2 d; at 10 µM; active compounds read high; strain carries analog-sensitive mutant Cbk1 kinase.
Assay [7] can be described thus: RAM signaling pathway blockade in yeast – S. cerevisiae, Pdr1DBD-CYC8 efflux-inhibited sensitized strain, primary screen (AID 1298;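 active = RAM network inhibition above 8.4% in each of two replicates, 3 SD over the compound average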;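 note: 0% = DMSO untreated cells without growth and 100% = 10 µM 1-NA-PP1 full growth; higher means more yeast growth rescued from 5-FOA killing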). The note with it: S. cerevisiae cbk1-as DSE1-URA3 strain, 5-FOA growth OD615, 2 d; at 50 µM; active compounds read high.

Structures are written as SMILES. Unmarked numbers belong to inactive results. Inconclusive results are not listed. Active and inactive are the calls of the source.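 Rule for the calls, unless noted: active = cell viability at or below a set limit in both duplicate runs, the limit being the all-compound median minus 4 SD (cut at about 23% in these data, passing the limit was not always enough); inconclusive = no clear call, values can overlap the other calls; inactive = the rest.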

We go through 18 compounds from PubChem BioAssay.

A word on the viability: it is a read-out of living cells in per cent, often relative to untreated cells. Broadly, the inhibition is the relative decrease from the control value, in per cent.

For `OCCN1CCN(c2ncnc3ccc(Br)cc23)CC1`, the growth inhibition in assay [1] is -15.5%; in assay [2], 4.06%. Besides, in assay [3], the viability increase was -4.77%. The viability in assay [4] is 99.1%; in assay [5] it was 96.7%. The inhibition in assay [6] is -0.12%. Besides, the RAM network inhibition in assay [7] is -1.2%.
For `CC(=O)c1cccc(NC(=O)C2CCCN2S(=O)(=O)c2cccc3cccnc23)c1` (stereo unspecified), the growth inhibition in assay [1] was -1.04%; in assay [2], 3.5%. Also, in assay [3], the viability increase was -5.23%. For the same compound, the viability is 74.4% in assay [4] and 82.7% in assay [5]. Further, the inhibition in assay [6] was 1.09%. In assay [7], the RAM network inhibition is 6.23%.
With `Cc1cc(NC(=O)CSc2cn(C)c3ccccc23)no1`, the growth inhibition was -8.73% in assay [1] and 4.95% in assay [2]. For the same compound, in assay [3], the viability increase is -2.87%. The viability in assay [4] was 97.6%; in assay [5], 99.1%. Moreover, the inhibition in assay [6] was 0.48%. The RAM network inhibition in assay [7] was 1.44%.
Take `O=C(COC(=O)C1(c2ccccc2F)CCCC1)N1CCN(C(=O)c2ccco2)CC1`: the results for the growth inhibition in assay [1] and in assay [2] were -13.4% and -13.8%, respectively. In addition, the viability increase in assay [3] is -2.48%. The viability is 87.3% in assay [4] and 95.4% in assay [5]. The inhibition in assay [6] is 0.995%. The RAM network inhibition in assay [7] is 1.19%.
As to `Fc1ccccc1COc1ccc(/C=N/n2cnnc2)cc1`, the growth inhibition in assay [1] was 3.41%; in assay [2], 23.7%. Further, the viability increase in assay [3] is -1.78%. The values for the viability in assay [4] and in assay [5] were 102% and 95.4%, respectively. Further, the inhibition in assay [6] is 2.11%. Besides, the RAM network inhibition in assay [7] is 2.09%.
`COc1ccc(C)cc1S(=O)(=O)NC1CCCCC1`: the growth inhibition in assay [1] was -9.02%; in assay [2], -4.09%. In assay [3], the viability increase is -0.23%. For the same compound, the viability in assay [4] and in assay [5] was 101% each time. Besides, the inhibition in assay [6] is 0.525%. The RAM network inhibition in assay [7] is 6.79%.
On to `C/C=C/Cn1c(N(C)Cc2ccccc2)nc2c1c(=O)[nH]c(=O)n2C`, for which the values for the growth inhibition in assay [1] and in assay [2] were -17.4% and -23.1%, respectively. For the same compound, the viability increase in assay [3] is 0.04%. Further, the viability is 102% in assay [4] and 87.6% in assay [5]. Also, the inhibition in assay [6] is 0.445%. Moreover, in assay [7], the RAM network inhibition is 3.49%.
For `Cn1c(NC(=O)c2ccccc2Br)cc(=O)n(C)c1=O`, the figures for the growth inhibition in assay [1] and in assay [2] were -9.54% and -19.3%, respectively. Also, the viability increase in assay [3] was -3.97%. The values for the viability in assay [4] and in assay [5] were 105% and 94.5%, respectively. Also, the inhibition in assay [6] is 1.15%. Besides, the RAM network inhibition in assay [7] is 0.36%.
In the case of `CCc1cc2c(NCC3CCCO3)ncnc2s1` (stereo unspecified), the figures for the growth inhibition in assay [1] and in assay [2] were 2.17% and 9.07%, respectively. Moreover, the viability increase in assay [3] is 0.8%. Moreover, the viability in assay [4] was 102%; in assay [5] it was 95.6%. For the same compound, the inhibition in assay [6] was 0.34%. Besides, the RAM network inhibition in assay [7] was 4.46%.
`O=C(NCCN1CCc2ccccc2C1)Nc1ccc(F)cc1`: the growth inhibition is -4.88% in assay [1] and -2.83% in assay [2]. For the same compound, the viability increase in assay [3] was -3.99%. For the same compound, the viability was 105% in assay [4] and 100% in assay [5]. Also, the inhibition in assay [6] is 2.19%. Also, the RAM network inhibition in assay [7] is 2.62%.
As to `O=C(Nc1ccc(N2CCOCC2)c(Cl)c1)C1CCCCC1`, the growth inhibition in assay [1] was 1.5%; in assay [2], 4.29%. In assay [3], the viability increase is -2.1%. The values for the viability in assay [4] and in assay [5] were 97.6% and 94.8%, respectively. Besides, in assay [6], the inhibition was 0.18%. In addition, in assay [7], the RAM network inhibition is 3.22%.
For the compound `O=C1c2ccccc2C(=O)N1CCCc1nc(-c2ccc(Cl)cc2)no1`, the growth inhibition was -1.86% in assay [1] and -5.26% in assay [2]. Also, in assay [3], the viability increase was -1.79%. Besides, the viability was 102% in assay [4] and 100% in assay [5]. In addition, the inhibition in assay [6] is 4.25%. Also, in assay [7], the RAM network inhibition is 2.37%.
Take `CCOC(=O)CSC1=C(C#N)C(c2ccc(C)s2)CC(=O)N1` (stereo unspecified): the growth inhibition was -9.3% in assay [1] and -13.3% in assay [2]. Further, the viability increase in assay [3] is -5.84%. Moreover, the viability in assay [4] is 15.9% (active); in assay [5] it was 16% (active). Further, the inhibition in assay [6] was 1.54%. Also, the RAM network inhibition in assay [7] was 0.22%.
With `O=C(c1ccc(Cn2c(=O)[nH]c3ccccc3c2=O)cc1)N1CCN(c2ccccn2)CC1`, the growth inhibition in assay [1] is -11.8%; in assay [2] it was -8.79%. In assay [3], the viability increase was -2.12%. The results for the viability in assay [4] and in assay [5] were 93.1% and 78.6%, respectively. Moreover, in assay [6], the inhibition is 0.23%. In addition, in assay [7], the RAM network inhibition was 8.38%.
As to `COc1ccc(OCCC(=O)OCC(=O)NCc2ccco2)cc1`, the growth inhibition in assay [1] is -11%; in assay [2], 1.25%. In addition, the viability increase in assay [3] was -1.75%. Further, the viability in assay [4] and in assay [5] was 92.2% each time. For the same compound, the inhibition in assay [6] is 1.01%. Further, the RAM network inhibition in assay [7] is 4.11%.
Regarding `Cn1nc(-c2ccc(Cl)cc2)c2cc(C(=O)N3CCOCC3)sc21`, the growth inhibition in assay [1] was -6.13%; in assay [2] it was 4.78%. Further, the viability increase in assay [3] is -5.6%. Further, the viability in assay [4] was 89.4%; in assay [5], 80.5%. In assay [6], the inhibition is 1.29%. Besides, in assay [7], the RAM network inhibition was 3.38%.
For `CCN(CC)S(=O)(=O)c1ccc(C(=O)OCCN2C(=O)CCC2=O)cc1`, the growth inhibition in assay [1] is -4.98%; in assay [2], 10.3%. Also, the viability increase in assay [3] is 0.48%. The viability in assay [4] was 102%; in assay [5], 101%. For the same compound, in assay [6], the inhibition is 0.755%. Moreover, in assay [7], the RAM network inhibition was 4.16%.
Consider `CCn1c(SCC(=O)N2CCN(c3ccccc3)CC2)nc2c(c1=O)SC(C)C2` (stereo unspecified), for which the growth inhibition in assay [1] is -13.4%; in assay [2], -10.2%. Also, the viability increase in assay [3] was -2.66%. The viability in assay [4] was 88.5%; in assay [5] it was 78.4%. In addition, in assay [6], the inhibition was 1.4%. Further, the RAM network inhibition in assay [7] was 2.11%.
